Test results taken from ChEMBL document CHEMBL3352259, “Benzimidazole--ibuprofen/mesalamine conjugates: potential candidates for multifactorial diseases” (Eur J Med Chem, 2015).

Assays:
Mus musculus [1] = assay: Immunomodulatory activity in albino mouse assessed as change in humoral antibody titre at 150 umol/kg, po for 7 days followed by sheep RBC challenge measured on day 14; type: functional
Method in brief: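 Albino mice, 6 per group, 150 µmol/kg p.o. for 7 days. On day 7, challenged i.p. with 0.1 mL sheep RBC suspension (about 1×10^8 cells per 0.1 mL, saline-washed). Retro-orbital blood taken on day 14, serum separated at 2500 rpm for 10 min, and antibody titre determined by microtitre haemagglutination. Mean ± SD.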

Rattus norvegicus [2] = assay: Antioxidant activity in Wistar rat assessed as thiobarbituric acid reactive substance level measured per mg of protein at 150 umol/kg, po administered for 3 days measured on day 4 (reference value: 3.72 +/- 00.23 nmol); type: functional
Rattus norvegicus [3] = assay: Antioxidant activity in Wistar rat assessed as GSH level measured per 100 mg of protein at 150 umol/kg, po administered for 3 days measured on day 4 (reference value: 184.10 +/- 4.19 umol); type: functional
Rattus norvegicus [4] = assay: Gastrointestinal toxicity in Wistar rat assessed as ulcer index at 150 umol/kg, po administered for 3 days measured on day 4 (reference value: 0.33 +/-0.20); type: organism-based; settings: in vivo, 72 h
Rattus norvegicus [5] = assay: Antiinflammatory activity against carrageenan-induced ip dosed Wistar rat paw edema model assessed as inhibition of edema administered 30 mins prior to carrageenan challenge measured after 60 mins; type: functional
Method in brief: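 Wistar rats (150-200 g, either sex), 150 µmol/kg i.p. 30 min before subplantar carrageenan; vehicle control 0.5% SCMC. Paw volume read at 0, 30, 60, 120, 180 min. % oedema inhibition = 100 − [(treated paw volume/control paw volume) × 100].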

Rattus norvegicus [6] = assay: Antioxidant activity in Wistar rat assessed as catalase level measured per mg of protein at 150 umol/kg, po administered for 3 days measured on day 4 (reference value: 22.14 +/- 1.19 umol); type: functional
Mus musculus [7] = assay: Immunomodulatory activity in albino mouse assessed as change in carbon clearance index at 150 umol/kg, po for 5 days followed by carbon ink challenge; type: functional
Method in brief: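 Albino mice (18-22 g), 6 per group, 150 µmol/kg p.o. daily for 5 days (control 0.5% SCMC, 0.3 mL). Carbon ink suspension (10 µL/g) given via tail vein 48 h later. Retro-orbital blood at 3 and 15 min, 25 µL into 2 mL 0.1% Na2CO3, OD read. K = (ln OD1 − ln OD2)/12. Mean ± SD.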

| Compound | Activity (Mus musculus [1]) [%] | Activity (Rattus norvegicus [2]) [nmol] | Activity (Rattus norvegicus [3]) [µmol] | UI (Rattus norvegicus [4]) | inhibition (INH) (Rattus norvegicus [5]) [%] | Activity (Rattus norvegicus [6]) [µmol] | Activity (Mus musculus [7]) [%] |
| --- | --- | --- | --- | --- | --- | --- | --- |
| Nc1ccc(O)c(C(=O)Nc2nc3ccc([N+](=O)[O-])cc3[nH]2)c1 | -50 | 11.98 | 127.32 | 0.4 | 36.9 | 11.87 | -41.1 |
| Cc1ccc2nc(NC(=O)c3cc(N)ccc3O)[nH]c2c1 | -38.4 | – | – | – | 48.8 | – | -35.2 |
| Cc1ccc2nc(C(C)c3ccc(CC(C)C)cc3)[nH]c2c1 (stereo not drawn) | 38.4 | – | – | – | 58 | – | 70.5 |
| CC(C)Cc1ccc(C(C)c2nc3ccc([N+](=O)[O-])cc3[nH]2)cc1 (stereo not drawn) | 19.2 | – | – | – | 38 | – | 29.4 |
| CC(C)Cc1ccc(C(C)C(=O)Nc2nc3ccc(C(=O)c4ccccc4)cc3[nH]2)cc1 (stereo not drawn) | 42.3 | – | – | – | 60.1 | – | 64.7 |
| CC(C)Cc1ccc(C(C)c2nc3ccc(C(=O)c4ccccc4)cc3[nH]2)cc1 (stereo not drawn) | 61.5 | 11.28 | 131.5 | 0.7 | 68.1 | 14.12 | >100 |
| Nc1ccc(O)c(-c2nc3ccccc3[nH]2)c1 | 61.5 | 5.47 | 178.18 | 0.58 | 54.6 | 18.78 | >100 |
| Nc1ccc(O)c(-c2nc3ccc(C(=O)c4ccccc4)cc3[nH]2)c1 | 69.2 | 8.95 | 153.38 | 1.1 | 62.6 | 16.94 | >100 |
| COc1ccc2nc(NC(=O)c3cc(N)ccc3O)[nH]c2c1 | -34.6 | – | – | – | 50 | – | -29.4 |
| COc1ccc2c(c1)c(CC(=O)O)c(C)n2C(=O)c1ccc(Cl)cc1 [INDOMETHACIN] | – | 30.41 | 85.2 | 3.17 | – | 7.79 | – |
| CC(C)Cc1ccc(C(C)C(=O)Nc2nc3ccccc3[nH]2)cc1 (stereo not drawn) | 38.4 | – | – | – | 53.8 | – | 76.4 |
| COc1ccc2nc(NC(=O)C(C)c3ccc(CC(C)C)cc3)[nH]c2c1 (stereo not drawn) | 26.9 | – | – | – | 55.3 | – | 52.9 |
| Nc1ccc(O)c(C(=O)Nc2nc3ccc(C(=O)c4ccccc4)cc3[nH]2)c1 | -26.9 | – | – | – | 52.1 | – | -17.6 |
| c1ccc([C@H]2CN3CCSC3=N2)cc1 [LEVAMISOLE] | 65.3 | – | – | – | – | – | 88.2 |
| Nc1ccc(O)c(C(=O)Nc2nc3ccccc3[nH]2)c1 | -34.6 | – | – | – | 50 | – | -29.4 |
| Nc1ccc(O)c(C(=O)O)c1 [MESALAMINE] | – | – | – | – | 50 | – | – |
| CC(C)Cc1ccc(C(C)c2nc3ccccc3[nH]2)cc1 (stereo not drawn) | 57.6 | 5.9 | 158.6 | 0.92 | 57.1 | 18.26 | >100 |
| COc1ccc2nc(C(C)c3ccc(CC(C)C)cc3)[nH]c2c1 (stereo not drawn) | 42.3 | – | – | – | 64.7 | – | 52.9 |
| CC(C)Cc1ccc(C(C)C(=O)Nc2nc3ccc([N+](=O)[O-])cc3[nH]2)cc1 (stereo not drawn) | 15.3 | – | – | – | 34.3 | – | 23.5 |
| CC(C)Cc1ccc(C(C)C(=O)O)cc1 (stereo not drawn) [IBUPROFEN] | – | – | – | – | 53.8 | – | – |
| Cc1ccc2nc(-c3cc(N)ccc3O)[nH]c2c1 | 42.3 | – | – | – | 52.4 | – | 58.8 |
| Nc1ccc(O)c(-c2nc3ccc([N+](=O)[O-])cc3[nH]2)c1 | 23 | – | – | – | 42.9 | – | 41.2 |
| Cc1ccc2nc(NC(=O)C(C)c3ccc(CC(C)C)cc3)[nH]c2c1 (stereo not drawn) | 23.1 | – | – | – | 54.1 | – | 47.1 |
| COc1ccc2nc(-c3cc(N)ccc3O)[nH]c2c1 | 46.2 | – | – | – | 55.7 | – | 70.5 |
